# Screening results (PubChem BioAssay)
# Only some compounds are listed: those with a hit (about 4.3% of all), similar ones and a draw of the others.
# TAAR1 antag – human TAAR1 antagonism; AID 624466; inhibition, % at 3 µM; CHO RD-HGA16 TAAR1, Fluo-8 calcium fluorescence, antagonist; 360,000 tested, 1.5% active;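 active means inhibition above a per-plate cutoff, the mean inhibition of test compounds on that plate plus 3 SD, cut at about 49% in these data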;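 further: 0% = DMSO plus EC80 beta-PEA response and 100% = DMSO alone without agonist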
# Target sequence (Q96RJ0 whole entry, looked up): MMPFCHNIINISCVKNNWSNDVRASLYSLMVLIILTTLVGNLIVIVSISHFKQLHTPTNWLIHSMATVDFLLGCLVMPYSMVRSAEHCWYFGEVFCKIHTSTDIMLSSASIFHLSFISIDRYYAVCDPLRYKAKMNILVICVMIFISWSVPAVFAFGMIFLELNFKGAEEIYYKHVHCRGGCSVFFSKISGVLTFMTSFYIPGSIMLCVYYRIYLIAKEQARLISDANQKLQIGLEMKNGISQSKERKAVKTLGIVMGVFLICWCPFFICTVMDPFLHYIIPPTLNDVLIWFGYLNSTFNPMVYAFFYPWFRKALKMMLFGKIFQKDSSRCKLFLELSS
#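 Test system: RD-HGA16 CHO cells with stable hTAAR1 and Gα16 / Probe or stimulus: EC80 β-phenethylamine stimulus / Times: seeding 17-24 h prior, 75-min 37 °C, 30-min RT dye loading / Detection: Fluo-8 calcium-sensitive fluorescence / Read-out basis: % inhibition scaled between DMSO and EC80 PEA controls / Repeats: singlicate, one well per test compound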
# CHO parental Ca – counter-screen: ATP calcium response change in parental CHO cells | 330,000 tested, 0.63% active | inhibition, % at 5.6 µM | parental CHO-K1, ATP-induced calcium, Fluo-8 fluorescence;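 active means inhibition above that plate's mean sample inhibition plus 3 SD, cut at about 26% in these data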;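 further: 0% = ATP-challenged DMSO wells and 100% = DMSO wells without ATP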
#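 Assay system – parental CHO cells · Reagent – ATP stimulus · Detection – intracellular calcium via Fluo-8 no-wash fluorescent dye · Evaluation – percent inhibition of ATP-evoked calcium rise, normalized to controls · Controls – ATP wells versus no-ATP DMSO wells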
# TAAR1 agonist – agonists of human TAAR1 | Q96RJ0 | CHO RD-HGA16 TAAR1, Fluo-8 calcium fluorescence; vehicle wells 0%, saturating PEA agonist 100% | activation, % at 3 µM | 360,000 tested, 0.99% active | AID 624467;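 active means activation above the mean activation of all test compounds in the run plus 3 SD, cut at about 38% in these data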
#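 System: CHO-derived RD-HGA16 cells with stable Gα16 and human TAAR1. Times: 17-24 h plating, Fluo-8 75 min 37 °C, 30 min RT. Measured by: calcium-sensitive Fluo-8 signal, excitation 470-495, emission 515-575 nm. Read-out basis: % activation relative to PEA EC100 response. Control set: DMSO and PEA EC100. Repeats: no replicates (n 1).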
# OX1R antag-1 – human HCRTR1 antagonism; CHO/OX1R cells, Fluo-8 calcium fluorescence, orexin A; inhibition, % at 5 µM; AID 434989; 330,000 tested, 0.43% active; O43613;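 active means inhibition above its plate's threshold, mean inhibition of all tested compounds on the plate plus 3 SD, cut at about 37% in these data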;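 further: 0% = orexin A challenge wells and 100% = SB-334867-A antagonist wells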
# OX1R antag-2 – OX1R (human) antagonism | 330,000 tested, 1.8% active | OX1R-expressing cells, FRET antagonist read-out | inhibition, % at 6.6 µM; in the data active means inhibition mostly above about 38%, no sharp cut-off; inactive means mostly below about 40%;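 further: 0% = agonist challenge alone and 100% = reference antagonist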
# GalR3 antagonist – antagonists of human GalR3 | HEK293 GalR3-CNG cAMP membrane potential fluorescence; galR3 body fused to GalR1 C-terminus | inhibition, % at 3 µM | 360,000 tested, 0.44% active;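 active means inhibition above the screen-wide average plus 3 SD, cut at about 13% in these data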;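 further: forskolin and galanin both at EC90 stimulate the cells; cAMP rise reported by CNG channel membrane potential dye signal; 0% = forskolin plus galanin with DMSO and 100% = forskolin alone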
# The depositor's hits bear a star; . = no result given.
SMILES,TAAR1 antag,CHO parental Ca,TAAR1 agonist,OX1R antag-1,OX1R antag-2,GalR3 antagonist
O=c1ncc(F)c[nH]1,.,-10,.,-11,17,.
Cc1ccc(C(C(=O)NC2CCCC2)N(C(=O)Cc2cccs2)c2ccc(C)c(C)c2)o1 (stereo not drawn),22,40*,3,13,53*,-5
O=C(NCc1ccccc1)C1C(=O)Nc2ccccc2C(=O)N1c1ccc2c(c1)OCCO2 (stereo not drawn),-10,.,1,.,.,-5
Cc1cccc(C(=O)OCC(=O)Nc2c(C)nn(-c3ccccc3)c2C)c1O,27,-4,7,-9,0,-5
Cc1ccc(S(=O)(=O)N2[C@@H](c3ccccc3F)C(C(=O)O)=CC[C@H]2c2ccc(Cl)c(Cl)c2)cc1,19,-10,0,-4,67*,-2
CCOC(=O)C1CCCN(C(=O)c2ccc(CS(=O)(=O)c3ccc(C)cc3)o2)C1 (stereo not drawn),.,-2,.,-5,7,.
O=C1c2cccc3cccc(c23)C(=O)N1c1ccc(O)cc1,-11,2,2,-19,14,-8
Oc1[nH]c2ccccc2c1C=Nc1ccc2c(c1)OCO2,10,-11,4,-3,59*,-4
CN(c1ccccc1)S(=O)(=O)c1cccc(NC(=O)c2ccc3ncsc3c2)c1,60*,2,9,21,54,-5
COCCNC(=S)N1CCN(c2nc(-c3ccccc3)cs2)CC1,25,6,10,-3,14,-3
COc1ccc(C2(c3ccc(OC)cc3)NC(=O)N(CC(=O)NCC(C)c3ccccc3)C2=O)cc1 (stereo not drawn),57*,-17,22,-1,-4,-3
COc1ccc(CNC(=O)c2cc(-c3ccncc3)nc3c(C)cc(C)cc23)cc1OC,45,-19,5,-8,48*,3
O=C1CCN(S(=O)(=O)c2ccccc2)CCN1CCOCc1ccc(C(F)(F)F)cc1,20,-18,4,-22,27,-6
CN(CC(=O)Nc1ccccc1Cl)C(=O)COC(=O)CN1C(=O)NC2(CCCC2)C1=O,-13,-1,0,-14,8,-1
COc1ncnc2c1ncn2CCCNCC(c1ccccc1)c1ccccc1,-12,.,1,.,.,-1
O=C(NNC(=O)c1cccc(S(=O)(=O)N2CCc3ccccc32)c1)c1ccccc1,15,.,2,.,.,-4
Cc1ccc(S(=O)(=O)Nc2cccnc2)cc1,-4,-6,12,-4,0,-4
COc1cc(C(=O)NCCNc2nc3cc(C)ccc3cc2C#N)cc(OC)c1OC,0,-17,4,-16,54*,-8
Cc1csc(C(C)NC(=O)c2ccc(OC3CCN(CCc4ccccc4)CC3)cc2)n1 (stereo not drawn),-13,-18,4,-11,12,-10
CSc1ccc(CN(C)Cc2cc(=O)oc3c(C)c(C)ccc23)cc1,26,53*,3,-15,12,-15
Cc1noc(C)c1S(=O)(=O)Nc1ccc(C(=O)N2CCN(c3ccc(Cl)cc3)CC2)cc1,30,36*,9,49*,45,-7
O=C(Nc1ccccc1)C1=C(Nc2ccccc2)CSC1,-8,.,0,.,.,-4
COc1cc(/C=N/NC(=O)c2cncc(Br)c2)cc([N+](=O)[O-])c1O,-17,-7,1,-16,27,25*
CCOc1cccc2sc(N(CCCN(C)C)C(=O)c3ccc(S(=O)(=O)N(CC)Cc4ccccc4)cc3)nc12,55*,0,28,-16,22,-6
O=C1NC[C@H](Cc2ccccc2)N(CC2CCN(CC3CCCC3)CC2)C1=O,1,.,2,.,.,-3
SMILES,TAAR1 antag,CHO parental Ca,TAAR1 agonist,OX1R antag-1,OX1R antag-2,GalR3 antagonist
O=c1[nH]c2c(Br)cnc([N+](=O)[O-])c2[nH]1,-21,-7,-1,-10,43*,-4
CCOC(=O)C1CCCN(C(=O)c2cccc(S(=O)(=O)N(C)c3ccc(C)cc3)c2)C1 (stereo not drawn),12,-11,15,31,58*,-8
CC(=NNc1nc2ccccc2s1)c1ncccn1,74*,.,49*,.,.,0
Cc1cn([C@H]2C[C@H](O)[C@@H](CNC(=O)c3ccccn3)O2)c(=O)[nH]c1=O,-14,.,3,.,.,-3
O=C1NC[C@@H](CCCCN2CCN(CCC3CCCCC3)C(=O)C2=O)N(CC2CCCCC2)C1=O,-10,.,2,.,.,-4
N=c1c(C(=O)NCc2ccc3c(c2)OCO3)cc2c(=O)n3ccccc3nc2n1Cc1cccnc1,-2,-18,6,-13,28,-4
